In publication PMC6221089 (Diabetes, Obesity & Metabolism, 2018):
No end group written: not given here.

Assays:
[1] = tested on: counterregulatory responses to hypoglycaemia; details: cited from earlier work
[2] = tested on: people with type 2 diabetes; experiment: Safety assessments; assay type: in vivo
Summary of the method: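 Treatment-emergent adverse events counted from baseline to the follow-up visit: those starting on or after the first treatment day and no later than follow-up. Dosing was once-weekly s.c. self-injection for 13 doses per crossover period (0.25, 0.5, then 1.0 mg escalation; placebo volume-matched). Follow-up was in the final week of the second 5-week sampling period.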

[3] = tested on: people with type 2 diabetes; assay type: in vivo
Summary of the method: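 Stepwise hypoglycaemic clamp about 48 h after the 13th weekly s.c. dose; participants fasted (water allowed), supine or semi-supine, with 30-min target PG plateaux. At each target level, symptoms were scored on the Edinburgh Hypoglycaemia Scale and recognition recorded as a yes/no answer to "Do you feel hypo?".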

[4] = tested on: people with type 2 diabetes; experiment: Vital signs during the hypoglycaemic clamp; assay type: in vivo
Summary of the method: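 Heart rate and systolic and diastolic BP recorded at each 30-min target PG level of the stepwise hypoglycaemic clamp. Each value is the mean of two readings, at 0 and 30 min. The clamp was run about 48 h after the 13th weekly s.c. dose, with participants fasted and supine or semi-supine.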

[5] = tested on: plasma glucose; assay type: in vivo, people with type 2 diabetes
Summary of the method: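 Clamp performed about 48 h after the 13th dose, with four 30-min target PG levels. AUC of glucose infusion rate computed at each level. Fasting PG measured on the morning of the day before the clamp. Recovery defined as PG ≥4.0 mmol/L, timed from termination of the insulin infusion at nadir; spontaneous recovery meant reaching this <40 min.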

[6] = LEADER trial; cited from earlier work
[7] = once-weekly s.c. treatment, 13 doses

Native GLP‐1: incretin hormone secreted by intestinal L cells in response to food intake (HAEGTFTSDVSSYLEGQAAKEFIAWLVKGR; ends and bridges not checked; UniProt P01275 98-127, looked up)
Effect on the response to hypoglycaemia ([1]; healthy volunteers): no effect

CC[C@H](C)[C@H](NC(=O)[C@H](Cc1ccccc1)NC(=O)[C@H](CCC(=O)O)NC(=O)[C@H](CCCCNC(=O)COCCOCCNC(=O)COCCOCCNC(=O)CC[C@H](NC(=O)CCCCCCCCCCCCCCCCC(=O)O)C(=O)O)NC(=O)[C@H](C)NC(=O)[C@H](C)NC(=O)[C@H](CCC(N)=O)NC(=O)CNC(=O)[C@H](CCC(=O)O)NC(=O)[C@H](CC(C)C)NC(=O)[C@H](Cc1ccc(O)cc1)NC(=O)[C@H](CO)NC(=O)[C@H](CO)NC(=O)[C@@H](NC(=O)[C@H](CC(=O)O)NC(=O)[C@H](CO)NC(=O)[C@@H](NC(=O)[C@H](Cc1ccccc1)NC(=O)[C@@H](NC(=O)CNC(=O)[C@H](CCC(=O)O)NC(=O)C(C)(C)NC(=O)[C@@H](N)Cc1cnc[nH]1)[C@@H](C)O)[C@@H](C)O)C(C)C)C(=O)N[C@@H](C)C(=O)N[C@@H](Cc1c[nH]c2ccccc12)C(=O)N[C@@H](CC(C)C)C(=O)N[C@H](C(=O)N[C@@H](CCCNC(=N)N)C(=O)NCC(=O)N[C@@H](CCCNC(=N)N)C(=O)NCC(=O)O)C(C)C [semaglutide]
Severity of adverse events ([2]; all events, both treatments): mild or moderate | Clinical laboratory assessments (including amylase, lipase and calcitonin), physical examination or ECG ([2]; baseline to follow-up): No safety findings | Development of anti-semaglutide antibodies ([2]; baseline to follow-up): no participant developed anti‐semaglutide antibodies | Deaths or pancreatitis cases ([2]; during the trial): No deaths or pancreatitis cases | Diastolic BP, mean (SD) change from baseline to end-of-treatment [2, 7]: −2 [10] mm Hg | Heart rate, mean (SD) change from baseline to end-of-treatment [2, 7]: 6 [8] beats/min | Systolic BP, mean (SD) change from baseline to end-of-treatment [2, 7]: −8 [16] mm Hg | Estimated mean hypoglycaemic symptom score vs placebo ([3]; Edinburgh Hypoglycaemia Scale, target PG level 5.5 mmol/L): No difference | Effect on cognitive function ([3]; Trail Making-B, Digit Symbol Substitution, Four-Choice Reaction Time tests, all PG levels): no effect | Hypoglycaemia recognition, answer to "Do you feel hypo?" ([3]; target level 5.5 mmol/L): all participants answered “no” | Response to hypoglycaemia for heart rate, systolic or diastolic BP vs placebo [4]: no systematic differences | Time to reach recovery (PG ≥4.0 mmol/L) ([5]; geometric mean): 44 min | Proportion of participants who recovered spontaneously ([5]; reaching PG ≥4.0 mmol/L < 40 minutes after termination of the insulin infusion at nadir): ~ 50%

liraglutide: GLP‐1 receptor agonist with a similar structure to semaglutide but a different pharmacokinetic profile
Incidence of severe hypoglycaemia compared with placebo [6]: statistically significantly lower | Effect on the counterregulatory responses to hypoglycaemia [1]: no effect
